Reference: ChEMBL document CHEMBL1123708, “Resolved cis- and trans-2-amino-5-methoxy-1-methyltetralins: central dopamine receptor agonists and antagonists” (1987)
The source made the active and inactive calls. The rule behind the calls is not given here.

Key:
Rattus norvegicus [1] = assay: In vivo DOPA accumulation in reserpine pretreated rat striatum system by subcutaneous administration; I denotes inactive; assay type: functional, organism-based
In short: (§1)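 Rats received reserpine (5 mg/kg sc) 18 h, test drug sc 60 min and NSD 1015 (100 mg/kg ip) 30 min before death, with saline controls. Limbic or striatal DOPA was measured. Dose for half-maximal decrease was estimated from 4-7-dose curves (n = 3-5), minimal level as % of control.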

Rattus norvegicus [2] = assay: In vivo DOPA accumulation in reserpine pretreated rat limbic system by subcutaneous administration; I denotes inactive; assay type: functional, organism-based; in short: as §1
Rattus norvegicus [3] = assay: In vivo DOPA accumulation in non pretreated rat striatum system by subcutaneous administration; I denotes inactive; assay type: functional, organism-based
In short: (§2)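 Rats without pretreatment received test drug sc 65 min and NSD 1015 (100 mg/kg ip) 30 min before death, with saline controls. DOPA was measured in limbic or striatal tissue. Dose for half-maximal change was estimated from 4-5-dose curves (n = 3-5), maximal level as % of control.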

Rattus norvegicus [4] = assay: Induced locomotor stimulation in non pre-treated rats by 52 umol/kg s.c. administration.; assay type: functional
Rattus norvegicus [5] = assay: In vivo DOPA accumulation in non pretreated rat limbic system by subcutaneous administration; I denotes inactive; assay type: functional, organism-based; in short: as §2
Rattus norvegicus [6] = assay: Induced locomotor stimulation in non pre-treated rats by 13 umol/kg s.c. administration.; assay type: functional
[7] = target: T1, Dopamine receptor (Rattus norvegicus) (UniProt P25115+P19020+P30729+P18901+P61169); assay: Ability to displace the Dopamine receptor agonist DiPr-5,6-ADTN from rat striatal binding sites in vivo at a dose of 13 uM/kg by subcutaneous administration; assay type: organism-based
Rattus norvegicus [8] = assay: Change in rectal temperature induced by DiPr-5,6-ADTN at a dose of 13 umol/kg of compound by subcutaneous administration; assay type: functional
In short: (§3)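 Rats received DiPr-5,6-ADTN (0.25 μmol/kg sc) 100 min and test compound sc 40 min before death. Rectal temperature change (°C) was recorded between 60 and 100 min after DiPr-5,6-ADTN. Values are mean ± SEM, n = 4, with Student's t test vs DiPr-5,6-ADTN alone.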

Rattus norvegicus [9] = assay: In vivo DOPA accumulation in non pretreated rat limbic system by subcutaneous administration;. indicates 40-50% increase in limbic system after 52 umol/kg (sc); assay type: functional, organism-based; in short: as §2
Rattus norvegicus [10] = assay: In vivo DOPA accumulation in non pretreated rat striatum system by subcutaneous administration.; hr indicates 40-50% increase in limbic system after 52 umol/kg (sc); assay type: functional, organism-based; in short: as §2
Rattus norvegicus [11] = assay: Locomotory activity was determined in non pretreated rats at a dose of 3.2 umol/kg by subcutaneous administration; assay type: functional
In short: (§4)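 Untreated rats received test drug sc 5 min before a 30-min session in photocell motility meters, with accumulated counts recorded. Activity is expressed as percent of saline controls, mean ± SEM, n = 3-5. Gross behaviour was observed through a semitransparent mirror. Differences from saline controls were assessed by Student's t test.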

Rattus norvegicus [12] = assay: In vivo DOPA accumulation in reserpine pretreated rat striatum system by subcutaneous administration; denotes inactive; assay type: functional, organism-based; in short: as §1
Rattus norvegicus [13] = assay: Locomotory activity was determined in non pretreated rats at a dose of 52 umol/kg by subcutaneous administration; assay type: functional; in short: as §4
Rattus norvegicus [14] = assay: Locomotory activity was determined in reserpine pretreated rats at a dose of 52 umol/kg by subcutaneous administration. Value is the accumulation counts/30 min; assay type: functional
In short: (§5)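 Rats were given reserpine 5 mg/kg sc 18 h beforehand, then test drug sc immediately before the activity session. Motor activity was recorded by photocells in motility meters as accumulated counts over 30 min, mean ± SEM, n = 3-4. Gross behaviour was watched for signs of stimulation. Reserpine-only controls were included.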

[15] = target: T1, Dopamine receptor (Rattus norvegicus); assay: In vivo displacement of DiPr-5,6-ADTN from Dopamine receptors in rat striatum; assay type: organism-based
Rattus norvegicus [16] = assay: In vivo DOPA accumulation in non pre-treated rat striatal system following s.c. administration.; assay type: functional; conditions: sc; in short: as §2
Rattus norvegicus [17] = assay: In vivo DOPA accumulation in non pre-treated rat limbic system following s.c. administration.; assay type: functional; conditions: sc; in short: as §2
Rattus norvegicus [18] = assay: In vivo DOPA accumulation in non pretreated rat striatum system by subcutaneous administration; denotes inactive; assay type: functional, organism-based; in short: as §2
Rattus norvegicus [19] = assay: In vivo DOPA accumulation in non pretreated rat limbic system by subcutaneous administration; indicates 40-80% increase in limbic system after 52 umol/kg (sc); assay type: functional, organism-based; in short: as §2
Rattus norvegicus [20] = assay: In vivo DOPA accumulation in non pretreated rat striatum system by subcutaneous administration; indicates 40-80% increase in limbic system after 52 umol/kg (sc); assay type: functional, organism-based; in short: as §2
Rattus norvegicus [21] = assay: In vivo DOPA accumulation in reserpine pretreated rat striatum system by subcutaneous administration; assay type: functional; in short: as §1
Rattus norvegicus [22] = assay: Locomotory activity was determined in non pretreated rats at a dose of 52 umol/kg by subcutaneous administration; I denotes inactive; assay type: functional; in short: as §4
Rattus norvegicus [23] = assay: In vivo % increase in DOPA accumulation in non pretreated rat limbic system after 52 umol/kg (sc); I denotes inactive; assay type: functional, organism-based
Rattus norvegicus [24] = assay: In vivo % increase in DOPA accumulation in non pretreated rat striatum system after 52 umol/kg (sc); I denotes inactive; assay type: functional, organism-based
Rattus norvegicus [25] = assay: In vivo DOPA accumulation in reserpine pretreated rat limbic system by subcutaneous administration; assay type: functional; conditions: sc; in short: as §1
Rattus norvegicus [26] = assay: Locomotory activity was determined in reserpine pretreated rats at a dose of 204 umol/kg by subcutaneous administration. Value is the accumulation counts/30 min; assay type: functional; in short: as §5
Rattus norvegicus [27] = assay: Change in rectal temperature induced by DiPr-5,6-ADTN at a dose of 52 umol/kg of compound by subcutaneous administration; assay type: functional; in short: as §3
[28] = target: T1, Dopamine receptor (Rattus norvegicus); assay: Ability to displace the Dopamine receptor agonist DiPr-5,6-ADTN from rat striatal binding sites in vivo at a dose of 52 uM/kg by subcutaneous administration; assay type: organism-based
Rattus norvegicus [29] = assay: Induced locomotor stimulation was determined in non pretreated rats at a dose of 52 uM/kg by subcutaneous administration; assay type: functional; in short: as §4
Rattus norvegicus [30] = assay: ((+)-UH-232) induced locomotor stimulation was determined in non pretreated rats at a dose of 52 umol/kg by subcutaneous administration; assay type: functional
[31] = target: T1, Dopamine receptor (Rattus norvegicus); assay: Ability to displace the Dopamine receptor agonist DiPr-5,6-ADTN from rat striatal binding sites in vivo at a dose of 52 umol/kg by subcutaneous administration; assay type: organism-based
[32] = target: T1, Dopamine receptor (Rattus norvegicus); assay: Ability to displace the Dopamine receptor agonist DiPr-5,6-ADTN from rat striatal binding sites in vivo at a dose of 10 uM/kg by subcutaneous administration; assay type: organism-based
Rattus norvegicus [33] = assay: Change in rectal temperature induced by DiPr-5,6-ADTN at a dose of 40 umol/kg of compound by subcutaneous administration; assay type: functional; in short: as §3
Rattus norvegicus [34] = assay: Change in rectal temperature induced by DiPr-5,6-ADTN at a dose of 10 umol/kg of compound by subcutaneous administration; assay type: functional; in short: as §3
[35] = target: T1, Dopamine receptor (Rattus norvegicus); assay: Ability to displace the Dopamine receptor agonist DiPr-5,6-ADTN from rat striatal binding sites in vivo at a dose of 40 uM/kg by subcutaneous administration; assay type: organism-based

| SMILES | Activity (Rattus norvegicus [4]) [%] | Activity (Rattus norvegicus [6]) [%] | Body temp change (Rattus norvegicus [8]) [°C] | Activity (Rattus norvegicus [11]) [%] | Binding [15] [%] | ED50 (Rattus norvegicus [16]) [µmol/kg] | ED50 (Rattus norvegicus [17]) [µmol/kg] | also measured |
| --- | --- | --- | --- | --- | --- | --- | --- | --- |
| CCCN(CCC)[C@@H]1CCc2c(O)cccc2[C@H]1C | 97 |  |  |  |  |  |  | ED50 (Rattus norvegicus [1]): inactive; ED50 (Rattus norvegicus [2]): inactive; ED50 (Rattus norvegicus [3]): inactive; ED50 (Rattus norvegicus [5]): inactive |
| CCCCN(CCCC)[C@@H]1CCc2c(OC)cccc2[C@@H]1C | 96 | 96 | -0.27 |  |  |  |  | ED50 (Rattus norvegicus [3]): inactive; Binding [7]: 115%; ED50 (Rattus norvegicus [5]): inactive |
| CCCCN[C@@H]1CCc2c(O)cccc2[C@@H]1C | 76 | 80 | -0.93 | 89 |  |  |  | ED50 (Rattus norvegicus [9]): Weak activity; ED50 (Rattus norvegicus [10]): Weak activity; Binding [7]: 46% |
| CCCN[C@H]1CCc2c(OC)cccc2[C@H]1C |  |  |  | 113 |  |  |  | ED50 (Rattus norvegicus [12]): inactive; ED50 (Rattus norvegicus [2]): inactive; ED50 (Rattus norvegicus [3]): inactive; Activity (Rattus norvegicus [13]): 119%; Activity (Rattus norvegicus [14]): 12 counts/30 min; ED50 (Rattus norvegicus [5]): inactive |
| CCCN[C@@H]1CCc2c(O)cccc2[C@@H]1C | 125 | 107 | 0.1 | 114 | 66 | 16 | 9 |  |
| C[C@H]1c2cccc(O)c2CC[C@H]1N |  | 86 |  | 94 | 98 |  |  | ED50 (Rattus norvegicus [18]): inactive; Activity (Rattus norvegicus [13]): 97%; Temperature (Rattus norvegicus [8]): -0.7 °C; ED50 (Rattus norvegicus [5]): inactive |
| CCCCN(CCCC)[C@H]1CCc2c(O)cccc2[C@H]1C |  | 87 | -0.7 |  |  |  |  | ED50 (Rattus norvegicus [1]): inactive; ED50 (Rattus norvegicus [2]): inactive; Binding [7]: 124%; Activity (Rattus norvegicus [14]): 6 counts/30 min |
| CCCCN(CCCC)[C@@H]1CCc2c(O)cccc2[C@@H]1C | 82 | 89 | -0.43 |  |  |  |  | ED50 (Rattus norvegicus [19]): Weak activity; Binding [7]: 96%; ED50 (Rattus norvegicus [20]): Weak activity |
| CCN[C@@H]1CCc2c(OC)cccc2[C@@H]1C |  | 69 |  | 108 | 36 | 4.8 | 5.3 | Activity (Rattus norvegicus [13]): 60%; Temperature (Rattus norvegicus [8]): 1.33 °C |
| CCCCN[C@@H]1CCc2c(OC)cccc2[C@@H]1C |  | 82 |  | 113 | 76 | 20 | 18 | Activity (Rattus norvegicus [13]): 135%; Temperature (Rattus norvegicus [8]): -0.25 °C |
| CN[C@@H]1CCc2c(O)cccc2[C@@H]1C |  | 73 |  | 143 | 54 | 7.5 | 5.5 | Activity (Rattus norvegicus [13]): 47%; Temperature (Rattus norvegicus [8]): 0.15 °C |
| CCCN(CCC)[C@@H]1CCc2c(OC)cccc2[C@H]1C |  |  |  |  |  |  |  | ED50 (Rattus norvegicus [2]): inactive; ED50 (Rattus norvegicus [21]): inactive; ED50 (Rattus norvegicus [3]): inactive; Activity (Rattus norvegicus [22]): 88%; ED50 (Rattus norvegicus [5]): inactive |
| COc1cccc2c1CC[C@@H](N)[C@H]2C |  | 88 |  | 136 | 83 | 4.2 | 4.4 | Activity (Rattus norvegicus [13]): 62%; Temperature (Rattus norvegicus [8]): -1.33 °C |
| C[C@H]1c2cccc(O)c2CC[C@H]1N(C)C | 1 | 11 | 1.48 | 76 | 39 | 3.4 | 5.5 |  |
| CCN(CC)[C@H]1CCc2c(O)cccc2[C@H]1C | 40 | 100 | 0.22 |  |  |  |  | ED50 (Rattus norvegicus [23]): inactive; ED50 (Rattus norvegicus [24]): inactive; ED50 (Rattus norvegicus [21]; sc): 1.6 µmol/kg; Binding [7]: 70%; ED50 (Rattus norvegicus [25]): 1.4 µmol/kg; Activity (Rattus norvegicus [14]): 5 counts/30 min |
| CCN[C@@H]1CCc2c(O)cccc2[C@@H]1C | 62 | 95 | -0.5 | 83 | 64 | 6 | 15 |  |
| CCCN(CCC)[C@H]1CCc2c(OC)cccc2[C@@H]1C | 82 |  |  |  |  |  |  | ED50 (Rattus norvegicus [1]): inactive; ED50 (Rattus norvegicus [2]): inactive; ED50 (Rattus norvegicus [3]): inactive; ED50 (Rattus norvegicus [5]): inactive |
| C[C@@H]1c2cccc(O)c2CC[C@@H]1N(C)C | 15 | 34 | 0.88 |  |  | 8.5 | 8.5 | Activity (Rattus norvegicus [26]): 7 counts/30 min; Body temp change (Rattus norvegicus [27]): 1.82 °C; ED50 (Rattus norvegicus [21]; sc): 25 µmol/kg; Binding [28]: 22%; Binding [7]: 63%; Activity (Rattus norvegicus [29]): 4%; ED50 (Rattus norvegicus [25]): 28 µmol/kg |
| CN[C@@H]1CCc2c(OC)cccc2[C@@H]1C | 29 | 35 |  | 86 | 51 | 1.8 | 4.7 | Activity (Rattus norvegicus [30]): 9%; Binding [31]: 20%; Temperature (Rattus norvegicus [27]): 0.93 °C; Temperature (Rattus norvegicus [8]): -0.25 °C |
| CCN(CC)[C@@H]1CCc2c(O)cccc2[C@@H]1C | 19 | 63 | 0.2 | 113 | 49 | 6.5 | 13 |  |
| CCCN(CCC)[C@@H]1CCc2c(O)cccc2[C@@H]1C | 102 |  |  | 110 |  | 9.4 | 110 | ED50 (Rattus norvegicus [1]): inactive; ED50 (Rattus norvegicus [2]): inactive; Binding [32]: 61%; Body temp change (Rattus norvegicus [33]): 1.7 °C; Body temp change (Rattus norvegicus [34]): 1.7 °C; Binding [35]: 21%; Activity (Rattus norvegicus [14]): 6 counts/30 min |
